Assay results from ChEMBL document CHEMBL1133218, “N-[(R,R)-(E)-1-(4-chloro-benzyl)-3-(2-oxo-azepan-3-ylcarbamoyl)-allyl]-N-methyl-3,5-bis-trifluoromethyl-benzamide: an orally active neurokinin NK1/NK2 antagonist” (Bioorg Med Chem Lett, 2000).

Tests used:
Substance-K receptor = target: T1, Substance-K receptor (Homo sapiens, UniProt P21452); assay: In vitro inhibition of [125I]NKA binding to transfected Chinese hamster ovary cells (CHO cells) expressing recombinant human Tachykinin receptor 2; format: cell-based
T1 sequence (P21452 whole entry): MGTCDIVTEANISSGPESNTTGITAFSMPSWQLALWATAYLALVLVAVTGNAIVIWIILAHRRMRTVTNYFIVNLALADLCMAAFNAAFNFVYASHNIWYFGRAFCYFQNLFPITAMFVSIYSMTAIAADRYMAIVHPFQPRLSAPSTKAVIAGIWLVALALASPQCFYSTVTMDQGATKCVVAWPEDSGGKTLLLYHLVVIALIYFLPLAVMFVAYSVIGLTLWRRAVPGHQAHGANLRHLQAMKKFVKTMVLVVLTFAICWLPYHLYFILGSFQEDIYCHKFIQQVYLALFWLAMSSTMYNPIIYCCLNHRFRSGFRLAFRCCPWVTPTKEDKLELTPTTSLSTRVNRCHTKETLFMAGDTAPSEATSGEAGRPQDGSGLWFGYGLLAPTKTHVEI
Summary of the method: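 Binding of 0.05 nM [125I]-NKA (2200 Ci/mmol) to 3×10^5 hNK2-transfected CHO cells in 20 mM HEPES pH 7.4 with 2 mM MnSO4 and 6 mM MgCl2, across a range of drug concentrations. Incubated 20 min at room temperature. Nonspecific binding taken with 50 nM NKA. Rapid filtration, 4 washes in ice-cold Tricine, filter radioactivity by scintillation counting, triplicates.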

Cavia porcellus [1] = assay: In vivo inhibition against beta-Ala8-NKA-induced bronchoconstriction in guinea pig at 4 h; format: functional
Cavia porcellus [2] = assay: In vivo inhibition against Sar9SP-induced bronchoconstriction in guinea pigs at 1 mg/kg for 12 h; format: functional
Cavia porcellus [3] = assay: In vivo inhibition against beta-Ala8-NKA-induced bronchoconstriction in guinea pig at 2 h; format: functional
Cavia porcellus [4] = assay: In vivo inhibition against Sar9SP-induced bronchoconstriction in guinea pigs at 4 h; format: functional
Cavia porcellus [5] = assay: In vivo inhibition against Sar9SP-induced bronchoconstriction in guinea pigs at 2 h; format: functional

Row | Structure (SMILES) | IC50 (Substance-K receptor) | further results
1 | CN(C(=O)c1cc(C(F)(F)F)cc(C(F)(F)F)c1)[C@H](/C=C/C(=O)N[C@@H]1CCCCNC1=O)Cc1ccc(Cl)cc1 | 123 nM | 
2 | CN(C(=O)c1cc(C(F)(F)F)cc(C(F)(F)F)c1)[C@H](/C=C/C(=O)N[C@H]1CCCCNC1=O)Cc1ccc(Cl)cc1 | 300 nM | 
3 | CN(C(=O)c1cc(C(F)(F)F)cc(C(F)(F)F)c1)[C@@H](/C=C/C(=O)N[C@H]1CCCCNC1=O)Cc1ccc(Cl)cc1 (mixture of isomers) | 120 nM | 

Molecules with a lower IC50 (Substance-K receptor), results first:

Row | IC50 (Substance-K receptor) | Structure (SMILES) | further results
4 | 24 nM | CN(C(=O)c1cc(C(F)(F)F)cc(C(F)(F)F)c1)[C@@H](/C=C/C(=O)N[C@@H]1CCCCNC1=O)Cc1ccc(Cl)cc1 | ED50 (Cavia porcellus [1]): 0.73 mg/kg; inhibition in vivo at 1 mg/kg (Cavia porcellus [2]): 85%; ED50 (Cavia porcellus [3]): 0.9 mg/kg; ED50 (Cavia porcellus [4]): 0.03 mg/kg; ED50 (Cavia porcellus [5]): 0.036 mg/kg
5 | 55 nM | CN(C(=O)c1cc(C(F)(F)F)cc(C(F)(F)F)c1)C(/C=C/C(=O)NC1CCCCNC1=O)Cc1ccc(Cl)cc1 (mixture of isomers) | 
